From ChEMBL document CHEMBL1128532, “Antidiabetic agents: a new class of reversible carnitine palmitoyltransferase I inhibitors” (J Med Chem, 1995) come the findings set out here.

Usually IC50 stands for the midpoint of a concentration-inhibition curve. Usually Ki stands for a dissociation constant, usually derived from enzyme kinetics or from competition with a known ligand. Low values mean a stronger hold on the target, high ones a looser hold on the target.

Assay [1] deals with Rattus norvegicus. Description: Blood glucose level in NIDDM rats after 11 days of treatment at a dose 21.9 mg/kg/d Blood samples taken 6 hr post-dose in a 6 hr fasted state. Format: functional. An outline of the steps:
(§1)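 NIDDM model: fat-fed, low-dose streptozotocin-treated rats. Oral gavage once daily for 11 days at 0 to 87.5 mg/kg/d. Blood sampled 6 h post-dose, with rats in a 6 h fasted state. Blood glucose reported in mg/dL as mean ± error. Significance tested against vehicle control (p<0.05, p<0.01).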

Assay [2] is filed under the species Rattus norvegicus. Description: Inhibition of production of ketones in rat liver hepatocytes from 18 hr fasted rats. Format: functional. The conditions noted are these: Hepatocyte. In outline:
(§2)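 Fatty acid oxidation was read as the fall in ketone production, tested in rat liver homogenates and in hepatocytes isolated from 18 h fasted rats. IC50 ± SE was taken from concentration-response data. Where no reasonable dose response was seen, the highest dose tested is given instead.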

Assay [3] deals with Rattus norvegicus. Description: Blood glucose level in NIDDM rats after 11 days of treatment at a dose 0 mg/kg/d Blood samples taken 6 hr post-dose in a 6 hr fasted state. Format: functional. In outline: as §1
Assay [4] deals with Rattus norvegicus. As to the kind of experiment: Blood glucose level in NIDDM rats after 11 days of treatment at a dose 21.9 […] Blood samples taken 6 hr post-dose in a 6 hr fasted state. Format: functional. An outline of the steps:
as §1

For assay [5], the system named is Rattus norvegicus. Description: Blood glucose level in NIDDM rats after 11 days of treatment at a dose 32.9 mg/kg/d Blood samples taken 6 hr post-dose in a 6 hr fasted state. Format: functional. In outline:
as §1

The species entered for assay [6] is Rattus norvegicus. As to the kind of experiment: Inhibition of production of ketones in rat liver homogenates. It is filed as functional. In outline: as §2
In assay [7] the target is T1, Carnitine O-palmitoyltransferase 1, liver isoform (Rattus norvegicus, UniProt P32198).
T1 sequence (P32198 whole entry): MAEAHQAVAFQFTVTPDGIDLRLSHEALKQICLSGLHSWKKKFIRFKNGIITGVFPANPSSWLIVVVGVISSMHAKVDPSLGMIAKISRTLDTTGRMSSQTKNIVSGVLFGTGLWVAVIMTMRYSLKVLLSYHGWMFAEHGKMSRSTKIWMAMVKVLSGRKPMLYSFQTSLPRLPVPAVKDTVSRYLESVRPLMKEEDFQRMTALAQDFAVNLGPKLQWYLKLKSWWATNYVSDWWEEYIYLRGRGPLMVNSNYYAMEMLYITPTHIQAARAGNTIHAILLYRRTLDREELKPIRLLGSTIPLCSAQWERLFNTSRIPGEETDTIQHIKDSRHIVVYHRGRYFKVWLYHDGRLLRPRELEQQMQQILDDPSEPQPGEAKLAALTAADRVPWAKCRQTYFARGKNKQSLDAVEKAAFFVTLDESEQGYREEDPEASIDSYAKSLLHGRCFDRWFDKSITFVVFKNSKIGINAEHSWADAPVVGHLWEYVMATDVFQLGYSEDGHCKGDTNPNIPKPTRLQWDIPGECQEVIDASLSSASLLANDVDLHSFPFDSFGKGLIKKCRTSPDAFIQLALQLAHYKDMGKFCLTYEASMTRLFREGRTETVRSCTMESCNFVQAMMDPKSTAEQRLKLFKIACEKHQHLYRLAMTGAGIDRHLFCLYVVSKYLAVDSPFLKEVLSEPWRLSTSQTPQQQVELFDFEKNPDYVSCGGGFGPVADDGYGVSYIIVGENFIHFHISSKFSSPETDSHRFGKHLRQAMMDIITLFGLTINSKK
Description: In vitro inhibition of carnitine palmitoyltransferase I with respect to palmitoyl CoA in rat.

The species entered for assay [8] is Rattus norvegicus. As to the kind of experiment: Blood glucose level in NIDDM rats after 11 days of treatment Blood samples taken 6 hr post-dose in a 6 hr fasted state. It is filed as functional. In outline:
as §1

The structures appear in SMILES notation. “And” between values parts separate entries of the source, which are not always exact repeats. Identical values can stand only once.

On to `CCCCCCCCCCCCCCOP(=O)([O-])O[C@H](CC(=O)O)C[N+](C)(C)C`, for which the Glucose level in the assay with Rattus norvegicus [1] was 164 mg/dL; in the assay on Rattus norvegicus [3], 197 mg/dL; in the assay on Rattus norvegicus [4] it was 164 mg/dL; with Rattus norvegicus [5], 179 mg/dL and 93 mg/dL; in the assay filed under Rattus norvegicus [8] it was 197 mg/dL. Further, the results for the IC50 in the assay filed under Rattus norvegicus [2] and in the assay filed under Rattus norvegicus [6] were 3.4 µM and 28 µM, respectively. In addition, the Ki in assay [7] worked out at 3.6 µM.
For `CCCCCCCCCCCCCCCP(=O)([O-])NC(CC(=O)O)C[N+](C)(C)C` (configuration not stated), the IC50 in the assay listed under Rattus norvegicus [2] was over 300 µM; in the assay filed under Rattus norvegicus [6] it was over 100 µM.
On to `CCCCCCCCCCCCCCCP(=O)([O-])O[C@H](CC(=O)O)C[N+](C)(C)C`, for which the results for the IC50 in the assay filed under Rattus norvegicus [2] and in the assay listed under Rattus norvegicus [6] were 3 µM and 36 µM, respectively.
The matching figures for `CCCCCCCCCCCCCCOP(=O)([O-])O[C@@H](CC(=O)O)C[N+](C)(C)C`: 220 µM and over 300 µM.
Consider `CCCCCCCCCCCCCCP(=O)([O-])CC(CC(=O)O)C[N+](C)(C)C` (configuration not stated), for which the IC50 in the assay listed under Rattus norvegicus [2] and in the assay listed under Rattus norvegicus [6] was over 300 µM each time.
Turning to `CCCCCCCCCCCCCCOP(=O)([O-])N[C@H](CC(=O)O)C[N+](C)(C)C`, the IC50 in the assay listed under Rattus norvegicus [2] came out at 46 µM; in the assay listed under Rattus norvegicus [6], 24 µM.
Regarding `CCCCCCCCCCCCCCCP(=O)([O-])O[C@@H](CC(=O)O)C[N+](C)(C)C`, the IC50 was over 300 µM in the assay listed under Rattus norvegicus [2] and over 100 µM in the assay listed under Rattus norvegicus [6].
For `CCCCCCCCCCCCCCCC(=O)NC(CC(=O)[O-])C[N+](C)(C)C` (configuration not stated), the IC50 was 1.2 µM in the assay filed under Rattus norvegicus [2] and 1.3 µM in the assay listed under Rattus norvegicus [6].
